In ChEMBL document CHEMBL3351943, “Binding modes of reverse fosmidomycin analogs toward the antimalarial target IspC” (J Med Chem, 2014):

Tests used:
[1] = biological target: T1, 1-deoxy-D-xylulose 5-phosphate reductoisomerase (Escherichia coli K-12, UniProt P45568); assay: Inhibition of Escherichia coli M15 recombinant IspC using 1-deoxy-D-xylulose 5-phosphate as substrate by photometric analysis
T1 sequence (P45568 whole entry): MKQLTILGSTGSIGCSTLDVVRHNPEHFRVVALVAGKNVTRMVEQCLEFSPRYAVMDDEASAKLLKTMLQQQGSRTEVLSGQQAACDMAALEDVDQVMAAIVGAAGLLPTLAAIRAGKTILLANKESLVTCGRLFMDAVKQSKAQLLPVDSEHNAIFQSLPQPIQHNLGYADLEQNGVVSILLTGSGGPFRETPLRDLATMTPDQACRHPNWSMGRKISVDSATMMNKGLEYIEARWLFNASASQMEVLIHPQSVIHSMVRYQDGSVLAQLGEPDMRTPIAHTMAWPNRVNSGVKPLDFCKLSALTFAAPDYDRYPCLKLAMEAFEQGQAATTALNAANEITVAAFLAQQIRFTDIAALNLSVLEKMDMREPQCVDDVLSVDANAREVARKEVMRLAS
Method in brief: (§1)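 Photometric enzyme assay run per an earlier method. IC50 was fitted by nonlinear regression from eight or more data points. Generally two or three independent determinations were made.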

Plasmodium falciparum [2] = assay: Antimicrobial activity against multidrug-resistant Plasmodium falciparum FCR3 assessed as growth inhibition after 3 days by HRP2-based ELISA; format: functional, organism-based; details: FCR3, 72 h
Method in brief: (§2)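 Parasite growth followed by ELISA for P. falciparum histidine-rich protein 2; values are the mean of two duplicate determinations.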

Plasmodium falciparum [3] = assay: Antimicrobial activity against chloroquine-sensitive Plasmodium falciparum 3D7 assessed as growth inhibition after 3 days by HRP2-based ELISA; format: functional, organism-based; details: 3D7, 72 h; method in brief: as §2
Plasmodium falciparum [4] = assay: Antimicrobial activity against chloroquine-resistant Plasmodium falciparum Dd2 assessed as growth inhibition after 3 days by HRP2-based ELISA; format: functional; details: Dd2, 72 h; method in brief: as §2
[5] = Inhibition of Plasmodium falciparum IspC using 1-deoxy-D-xylulose 5-phosphate as substrate by photometric analysis; method in brief: as §1
[6] = biological target: T2, 1-deoxy-D-xylulose 5-phosphate reductoisomerase (Mycobacterium tuberculosis, UniProt P9WNS1); assay: Inhibition of Mycobacterium tuberculosis IspC using 1-deoxy-D-xylulose 5-phosphate as substrate by photometric analysis
T2 sequence (P9WNS1 whole entry): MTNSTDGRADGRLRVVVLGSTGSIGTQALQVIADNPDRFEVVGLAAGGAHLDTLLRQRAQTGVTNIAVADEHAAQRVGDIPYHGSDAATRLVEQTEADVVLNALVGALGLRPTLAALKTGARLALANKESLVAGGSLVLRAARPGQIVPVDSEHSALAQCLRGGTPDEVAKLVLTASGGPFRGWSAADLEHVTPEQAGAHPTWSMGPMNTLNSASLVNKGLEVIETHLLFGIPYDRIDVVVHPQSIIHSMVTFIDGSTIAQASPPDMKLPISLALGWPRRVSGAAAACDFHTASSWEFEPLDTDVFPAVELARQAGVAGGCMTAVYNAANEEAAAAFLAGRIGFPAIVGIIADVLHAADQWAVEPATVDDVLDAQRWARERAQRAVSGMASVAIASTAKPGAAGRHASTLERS

Compound	IC50 [1]	IC50 (Plasmodium falciparum [2])	IC50 (Plasmodium falciparum [3])	IC50 (Plasmodium falciparum [4])	IC50 [5]	IC50 [6]
Cc1ccc(C(CCC(=O)N(C)O)P(=O)(O)O)cc1 (stereo unspecified)	0.29 µM	0.38 µM	0.21 µM	0.25 µM	0.01 µM	–
COc1ccc(C(CCC(=O)N(C)O)P(=O)(O)O)cc1 (stereo unspecified)	0.07 µM	0.57 µM	0.1 µM	0.3 µM	0.02 µM	2 µM
Cc1ccc(C(CCC(=O)NO)P(=O)(O)O)cc1 (stereo unspecified)	0.7 µM	–	2.6 µM	2.8 µM	0.19 µM	11 µM
COc1ccc(C(CCC(=O)NO)P(=O)(O)O)cc1 (stereo unspecified)	0.14 µM	–	1.7 µM	3.6 µM	0.08 µM	15 µM
COc1ccc(C(CCC(=O)N(C)O)P(=O)(O)O)cc1OC (stereo unspecified)	0.32 µM	–	0.29 µM	1.2 µM	0.06 µM	29 µM
COc1ccc(C(CCC(=O)NO)P(=O)(O)O)cc1OC (stereo unspecified)	1.5 µM	–	6.8 µM	8.1 µM	0.13 µM	163 µM
COc1ccc(C(OCC(=O)N(C)O)P(=O)(O)O)cc1 (stereo unspecified)	0.45 µM	0.41 µM	0.31 µM	1.1 µM	0.05 µM	2.8 µM
COc1ccc(C(OCC(=O)NO)P(=O)(O)O)cc1 (stereo unspecified)	17 µM	–	> 50 µM	–	2.2 µM	352 µM
CN(O)C(=O)CCCC(c1ccccc1)P(=O)(O)O (stereo unspecified)	4.3 µM	–	> 50 µM	–	2.1 µM	429 µM
CN(O)C(=O)CCC(NC(=O)c1ccccc1)P(=O)(O)O (stereo unspecified)	11 µM	–	> 50 µM	–	9.1 µM	238 µM
O=C(CCC(NC(=O)c1ccccc1)P(=O)(O)O)NO (stereo unspecified)	741 µM	–	> 50 µM	–	> 1000 µM	> 1000 µM
O=C(CCC(c1ccccc1)P(=O)(O)O)Nc1ccccc1O (stereo unspecified)	> 500 µM	–	> 50 µM	–	> 300 µM	> 500 µM
O=P(O)(O)CCC(c1cccc2ccccc12)P(=O)(O)O (stereo unspecified)	> 500 µM	–	> 50 µM	–	> 300 µM	> 500 µM
